M4 antag: CHRM4 antagonism in calcium assay; P08173; CHO-hM4 cells, ACh EC80, Fluo-8 calcium fluorescence; inhibition, % at 3 µM; 0.73% of 360,000 active;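 active means inhibition above its plate's cutoff, the mean inhibition of sample wells plus 3 SD, cut at about 27% in these data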;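 further: 0% = acetylcholine EC80 with DMSO and 100% = DMSO without agonist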
M5 antag: antagonists of human muscarinic M5 receptor (CHRM5); inhibition, % at 3 µM; 0.59% of 360,000 active; CHO-hM5 cells, Fluo-8 calcium fluorescence, ACh EC80;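 active means inhibition above a per-plate cutoff, the mean of that plate's test compounds plus 3 SD, cut at about 27% in these data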;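 further: 0% = acetylcholine EC80 with DMSO and 100% = DMSO without agonist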
Target sequence (P08912 whole entry, looked up): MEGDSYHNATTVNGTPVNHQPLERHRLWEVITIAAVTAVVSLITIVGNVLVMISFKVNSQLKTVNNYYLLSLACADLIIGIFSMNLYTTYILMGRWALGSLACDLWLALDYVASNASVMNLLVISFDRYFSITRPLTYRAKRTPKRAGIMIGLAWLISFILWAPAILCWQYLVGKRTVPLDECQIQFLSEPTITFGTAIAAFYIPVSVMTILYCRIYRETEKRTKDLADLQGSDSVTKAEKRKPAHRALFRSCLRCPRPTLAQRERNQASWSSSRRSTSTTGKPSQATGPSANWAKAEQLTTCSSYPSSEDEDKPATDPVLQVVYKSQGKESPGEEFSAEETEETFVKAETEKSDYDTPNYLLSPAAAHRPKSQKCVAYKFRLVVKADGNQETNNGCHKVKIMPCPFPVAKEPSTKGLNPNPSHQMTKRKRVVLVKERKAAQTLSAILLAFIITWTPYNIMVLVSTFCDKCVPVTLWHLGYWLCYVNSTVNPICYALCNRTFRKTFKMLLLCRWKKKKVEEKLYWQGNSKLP
M5 ag: agonists of human muscarinic M5 receptor (CHRM5). AID 624037. activation, % at 3 µM. P08912. CHO-K1 hM5 cells, Fluo-8 calcium fluorescence; 0% DMSO wells, 100% maximal acetylcholine response. 0.19% of 360,000 active;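 active means activation above the run's mean over test compounds plus 3 SD, cut at about 23% in these data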;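 further: signal is peak over basal fluorescence ratio across the kinetic read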
M4 ag: CHRM4 agonism in calcium assay; P08173; CHO-K1 hM4/Gqi5, Fluo-8 calcium fluorescence; vehicle 0%, full acetylcholine response 100%; activation, % at 3 µM; 0.14% of 360,000 active;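 active means activation above the run mean over all test wells plus 3 SD, cut at about 32% in these data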;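 further: peak over basal fluorescence ratio per well then scaled between controls; 0% = DMSO wells and 100% = acetylcholine at EC100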
M4 PAM: positive allosteric modulators of human muscarinic M4 receptor. AID 624126. activation, % at 3 µM. 0.4% of 360,000 active. P08173. CHO-K1 hM4/Gqi5, Fluo-8 calcium fluorescence, ACh EC20; 0% = ACh EC20, 100% = maximal ACh;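 active means activation above its plate's cutoff, the mean activation of sample wells plus 3 SD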
CHRM5 PAM: positive allosteric modulators of human muscarinic M5 receptor; activation, % at 3 µM; AID 624038; 0.3% of 360,000 active; CHO-K1 hM5, Fluo-8 calcium, ACh EC20 PAM; 0% = ACh EC20, 100% = ACh EC100; P08912;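 active means activation above the run cutoff, the mean activation of all test compounds plus 3 SD, cut at about 18% in these data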
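Assay system – human M5 receptor in CHO-K1 cells · Read-out – % activation, ACh-normalized · Technique – Fluo-8 calcium fluorescence · Dosing – single-point, 3 µM nominal · Incubation – Fluo-8 loading 80 min at 37 °C plus 30 min room temperature · Repeats – singlicate, one well per test compound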
Starred values were filed as active, the others as inactive. The list is not random: actives were taken first. Their share in the collection is about 1.9%.

SMILES | M4 antag | M5 antag | M5 ag | M4 ag | M4 PAM | CHRM5 PAM
Nc1nc(C23CC4CCC(CC(C4)C2)C3)cs1 | 15 | -3 | 3 | 1 | -3 | 1
C[N+]1(C)CCC(OC(=O)C(O)(c2ccccc2)C2CCCC2)C1 (stereo not drawn) | 99* | 98* | -2 | 0 | -16 | -19
CC(C)(C)CC(C)(C)NC(=O)c1ccccc1 | -6 | 5 | 3 | 1 | 2 | 1
c1ccc2c(c1)CC(N1CCCCC1)c1ccccc1S2 (stereo not drawn) | -18 | 3 | -20 | -1 | -24 | -32
O=C(c1ccc(S(=O)(=O)c2cccc(Cl)c2)c([N+](=O)[O-])c1)N1CCN(c2ccccn2)CC1 | 44* | 52* | 5 | 24 | -27 | -32
Cc1cccc(OCCCc2c(C)n[nH]c2C)c1 | 1 | -2 | 4 | 4 | 7 | 3
CC(C)Oc1ccc(/C(O)=C2/C(=O)C(=O)N(Cc3cccnc3)C2c2ccco2)cc1 (stereo not drawn) | 5 | -2 | 3 | 1 | 19* | 13
O=C1NC(=Nc2ccccc2)SC1Cc1ccccc1 (stereo not drawn) | -2 | 27* | -3 | 18 | -4 | -11
NS(=O)(=O)c1ccc(CCNC(=O)c2ccc3c(c2)N(Cc2ccccc2)CCS3)cc1 | 12 | 31* | -4 | 18 | -15 | -18
CC1Oc2ccccc2N(CC(=O)N2CCCCC2)C1=O (stereo not drawn) | -24 | 4 | -3 | 2 | 17* | -2
O=C(O)CCC(=O)Nc1sc2c(c1C(=O)Nc1ccccc1)CCCCC2 | 40* | 17 | 7 | 7 | 9 | 10
COc1ccc(C(=O)Nc2cc(Cl)ccc2C(=O)O)cc1 | -1 | 2 | 4 | 0 | 9 | 20*
COc1ccc(CNCCc2ccc(Cl)cc2)cc1OCc1ccccc1 | 12 | 17 | 12 | 20 | -11 | -17
Cc1cc(-c2nnc(SCC(=O)Nc3nccs3)o2)no1 | 13 | -15 | 7 | -1 | 16 | 20*
CC(Oc1ccccc1)C(=O)Nc1ccc(C(N)=O)cc1 (stereo not drawn) | 4 | 3 | 2 | 4 | 9 | -3
Cc1ccc(NC(=O)c2cccnc2)c([N+](=O)[O-])c1 | -4 | 6 | -1 | 0 | 0 | -3
CC(Sc1nnc(-c2cccs2)n1-c1ccccc1)C(=O)NCc1ccco1 (stereo not drawn) | -4 | -1 | -4 | 2 | -1 | -3
CC(C(=O)Nc1ccc2c(c1)OCCO2)c1ccc([N+](=O)[O-])cc1 (stereo not drawn) | 3 | 1 | 32* | 17 | -10 | -11
CCOc1ccccc1/C=C/c1onc(C)c1S(=O)(=O)N1CCC(C(=O)NC)CC1 | -6 | 8 | 1 | 2 | 2 | -2
COc1ccc2c(c1OC)C(=O)N1C2SC[C@H]1C(=O)NC1CCCCC1 (stereo partly drawn) | -19 | 5 | 38* | 0 | 2 | -18
C/C(=N\NC(=O)c1ccc2c(c1)OCO2)c1ccc(C(=O)O)s1 | 8 | 28* | 0 | 11 | -8 | -16
COc1ccc(-c2csc(C(C)(O)c3ccccc3)n2)cc1OC (stereo not drawn) | -6 | -5 | -1 | 2 | 6 | 2
O=C(CN1C(=O)c2ccccc2S1(=O)=O)c1ccc2c(c1)OCCCO2 | 0 | 0 | -4 | 6 | -4 | 2
O=[N+]([O-])c1ccc(NC(=S)NCCc2ccccc2)cc1 | 11 | 27* | -1 | 11 | -19 | -14
Cc1ccc(NC(=O)CCC(=O)NNC(=O)COc2ccc([N+](=O)[O-])cc2)cc1C | -6 | -2 | 1 | 2 | 18* | 6
SMILES | M4 antag | M5 antag | M5 ag | M4 ag | M4 PAM | CHRM5 PAM
CCOC(=O)c1ccc(N=c2scc(C)n2CC)cc1 | -8 | 16 | -8 | -1 | -8 | -6
Cc1cc(N/N=C/c2ccccc2O)nc(-c2ccccc2O)n1 | -6 | 7 | -2 | 5 | -2 | -6
COc1ccc(C(=O)N/C(=C/c2cccc3ccccc23)C(=O)NCCc2c[nH]c3ccccc23)cc1OC | 9 | 14 | -1 | 6 | -5 | -9
CCNc1ccc(C(=O)OCC(=O)NCCN2C(=O)CSC2=O)cc1[N+](=O)[O-] | -8 | -10 | 5 | 3 | 6 | 22*
CCOc1ccc(S(=O)(=O)Nc2cccc(C(=O)N3CC(C)OC(C)C3)c2)cc1 (stereo not drawn) | 4 | -3 | 7 | 2 | -5 | -1
Cc1ccccc1NC(=S)N(C)Cc1cccs1 | 2 | 14 | -1 | 0 | -1 | -3
O=C1NC(c2ccccc2)CCO1 (stereo not drawn) | -5 | -4 | -2 | 1 | 30* | 9
Cc1cc(Br)ccc1NC(=O)CN1C(=O)C2C3CC(c4ccccc4)C(C3)C2C1=O (stereo not drawn) | 28* | 19 | 3 | 10 | -21 | -9
O=C1CCN(Cc2ccc(Br)cc2)CCN1[C@H](CO)c1ccccc1 | -14 | -1 | -7 | 7 | 9 | 6
Cc1ccc(S(=O)(=O)NC2CCCCC2)cc1 | -13 | 0 | -1 | 3 | 3 | -5
O=C(NCc1ccccc1)c1ccc(NC2=NC3CS(=O)(=O)CC3S2)cc1 (stereo not drawn) | 2 | 2 | -1 | 1 | 0 | 0
O=C(CCCCCn1c(=O)[nH]c2ccsc2c1=O)N1CCCCC1 | 0 | 5 | -8 | 1 | 4 | -9
C=CCN(CC=C)S(=O)(=O)c1ccc(C(=O)Nc2nnc(CSC)o2)cc1 | 9 | 5 | 6 | 0 | -1 | -4
CCN(CC)CCCNC(=O)C(C)Sc1nc(-c2ccccc2)cc(C(F)(F)F)n1 (stereo not drawn) | 4 | 9 | -16 | 0 | -7 | 0
Nc1cc(=O)[nH]c(SCC(=O)Nc2cccnc2Cl)n1 | -26 | 10 | -3 | 4 | 22* | -7
NS(=O)(=O)c1ccc(CNC(=O)c2cc(-c3cccnc3)nc3ccccc23)cc1 | 9 | 13 | 0 | 1 | -7 | 2
Cc1ccc(NC(=O)C2(C)CCN2Cc2csc3ccccc23)cc1 (stereo not drawn) | 46* | 7 | -4 | -1 | -14 | -18
Oc1ccc(-c2cc(-c3ccc(O)cc3)nc(-c3ccccc3)n2)cc1 | 23 | 17 | -1 | 6 | 34* | -7
CCN1/C(=C2\C(=O)N(c3ccccc3)N=C2C)C=Cc2cc(C)ccc21 | 5 | 12 | 39* | 14 | -9 | -18
CCN(CC)c1ccc(S(=O)(=O)N2CCOCC2)cc1NC(=O)COC(=O)/C=C/c1ccc(C)o1 | 11 | 31* | -2 | 22 | -9 | -34

Bioassay records from PubChem BioAssay.
